Assay [1] deals with L1210. The assay is described as follows: Inhibition of L1210 cell proliferation in cytotoxic assay. Type of assay: functional, cell-based. As to conditions: Mus musculus. The method in brief: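 Murine L1210 leukaemia cells (nonadherent, exponential growth) in RPMI 1640 with 10% FCS, 2 mM glutamine, 10 mM HEPES pH 7.4; 48 h exposure to serial dilutions (compounds from 5 mM DMSO stock diluted in water). MTT added for 4 h at 37 °C, formazan dissolved in DMSO, OD 540 nm; IC50 by linear regression on linear part of dose–response; triplicate.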

Assay [2] deals with DNA topoisomerase 2-alpha (Homo sapiens) (UniProt P11388). The assay is described as follows: Inhibition of human DNA topoisomerase II alpha as percent linear DNA after treatment with 20 uM.
Chain of DNA topoisomerase 2-alpha (Homo sapiens) (P11388 whole entry): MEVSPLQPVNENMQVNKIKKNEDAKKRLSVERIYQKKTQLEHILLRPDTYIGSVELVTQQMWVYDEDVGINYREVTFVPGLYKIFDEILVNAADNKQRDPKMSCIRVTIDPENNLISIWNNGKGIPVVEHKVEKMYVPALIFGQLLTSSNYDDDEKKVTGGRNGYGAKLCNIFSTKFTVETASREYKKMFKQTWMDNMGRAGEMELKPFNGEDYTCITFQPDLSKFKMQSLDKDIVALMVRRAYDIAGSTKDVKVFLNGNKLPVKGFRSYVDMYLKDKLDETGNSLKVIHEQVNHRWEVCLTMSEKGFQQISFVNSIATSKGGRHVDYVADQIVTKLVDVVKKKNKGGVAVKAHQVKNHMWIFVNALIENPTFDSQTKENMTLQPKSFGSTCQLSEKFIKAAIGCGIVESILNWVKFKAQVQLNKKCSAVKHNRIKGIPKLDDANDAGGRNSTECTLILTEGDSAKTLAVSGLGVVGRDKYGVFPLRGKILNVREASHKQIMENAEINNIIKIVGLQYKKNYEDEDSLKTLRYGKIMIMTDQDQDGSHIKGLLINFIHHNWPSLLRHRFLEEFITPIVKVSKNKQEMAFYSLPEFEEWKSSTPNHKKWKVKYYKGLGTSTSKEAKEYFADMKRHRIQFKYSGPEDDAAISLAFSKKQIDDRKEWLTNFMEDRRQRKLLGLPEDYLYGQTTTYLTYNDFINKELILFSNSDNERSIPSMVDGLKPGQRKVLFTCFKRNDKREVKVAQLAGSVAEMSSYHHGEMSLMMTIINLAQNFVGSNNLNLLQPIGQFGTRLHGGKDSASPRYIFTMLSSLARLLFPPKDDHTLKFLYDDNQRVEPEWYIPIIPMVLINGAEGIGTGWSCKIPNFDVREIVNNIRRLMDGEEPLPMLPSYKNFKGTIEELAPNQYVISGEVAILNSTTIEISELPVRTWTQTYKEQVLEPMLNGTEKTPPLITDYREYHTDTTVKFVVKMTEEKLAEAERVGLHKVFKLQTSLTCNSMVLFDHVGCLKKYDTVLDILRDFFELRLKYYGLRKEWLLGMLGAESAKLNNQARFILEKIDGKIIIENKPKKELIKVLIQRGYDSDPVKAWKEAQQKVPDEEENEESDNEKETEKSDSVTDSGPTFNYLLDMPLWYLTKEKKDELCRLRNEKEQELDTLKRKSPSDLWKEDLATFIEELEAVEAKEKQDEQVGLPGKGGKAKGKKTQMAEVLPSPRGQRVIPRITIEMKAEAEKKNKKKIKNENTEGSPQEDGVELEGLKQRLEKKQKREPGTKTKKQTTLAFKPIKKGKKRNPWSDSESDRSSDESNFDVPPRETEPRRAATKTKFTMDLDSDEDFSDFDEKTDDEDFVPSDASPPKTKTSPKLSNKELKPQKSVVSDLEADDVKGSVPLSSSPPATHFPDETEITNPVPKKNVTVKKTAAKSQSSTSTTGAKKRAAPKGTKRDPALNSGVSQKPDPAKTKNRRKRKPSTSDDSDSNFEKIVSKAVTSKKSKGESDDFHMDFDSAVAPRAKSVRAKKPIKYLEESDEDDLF
For assay [3], the system named is L1210. Nature of the assay: Percentage of L1210 cells in the G2M phase after treatment with compound at 25 uM concentration expressed as cell cycle effect. Format: functional, Mus musculus. The method in brief:
(§1)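 L1210 cells at 2.5×10^5 cells/mL exposed 21 h to the compound; fixed in 70% ethanol, stained 30 min at 20 °C in D-PBS with 100 µg/mL RNase A and 25 µg/mL propidium iodide; 10^4 cells per sample by flow cytometry; value is % of cells in G2M.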

Assay [4] deals with L1210. Nature of the assay: Percentage of L1210 cells in the G2M phase after treatment with compound at 1 uM concentration expressed as cell cycle effect. Type of assay: functional, Mus musculus. The method in brief: as §1
Assay [5] deals with L1210. Nature of the assay: Percentage of L1210 cells in the G2M phase after treatment with compound at 10 uM concentration expressed as cell cycle effect. Format: functional, Mus musculus. A digest of the protocol:
as §1

Another assay has as its system P388. Nature of the assay: Maximum tolerated dose value on day 1 against mouse P388 leukemia cells. Type of assay: functional. A digest of the protocol: (§2)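 B6D2F1 mice inoculated ip with 10^6 P388 cells (day 0), single iv dose on day 1. MTD = highest dose without toxic death and/or >20% weight loss. T/C (%) = median survival time treated/control ×100.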
A further assay relates to A549. The assay is described as follows: Maximum tolerated dose after treatment on days 14, 21, and 28 against human A549 non-small-cell lung carcinoma.
The subject of assay [6] is L1210. The assay is described as follows: Percentage of L1210 cells in the G2M phase after treatment with compound at 2.5 uM concentration expressed as cell cycle effect. Format: functional, Mus musculus. A digest of the protocol:
as §1

For assay [7], the species on record is Mus musculus. The assay is described as follows: Percent median survival time to that of control in mice on day 1. Type of assay: functional. The method in brief:
as §2

For assay [8], the species on record is Mus musculus. Nature of the assay: Percent median survival time to that of control in mice on days 14,21 and 28. Format: functional. A digest of the protocol:
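BALB/c nude mice given 10^6 A549 cells orthotopically into left pleural space under anaesthesia; iv treatment on days 14, 21 and 28 after implantation. MTD = dose without toxic death and/or >20% weight loss; T/C (%) = median survival time treated/control ×100.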

Assay [9] has as its system L1210. Nature of the assay: Percentage of L1210 cells in the G2M phase after treatment with compound at 0.1 uM concentration expressed as cell cycle effect. Format: functional, Mus musculus. A digest of the protocol:
as §1

`COc1cc([C@@H]2c3cc4c(cc3[C@@H](OCNCCN(C)C)C3COC(=O)[C@@H]32)OCO4)cc(OC)c1O` (stereo not given in full) showed an IC50 in the assay on L1210 [1] of 27900 nM.
Take `COc1cc([C@@H]2c3cc4c(cc3[C@@H](OC(=O)N(C)CCCN(C)C)C3COC(=O)[C@@H]32)OCO4)cc(OC)c1O` (stereo not given in full): the IC50 in the assay with L1210 [1] worked out at 960 nM. The molecule further displayed a percent linear DNA in assay [2] of 17%.
In the case of `COc1cc([C@@H]2c3cc4c(cc3[C@@H](OC(=O)N(C)CCN(C)C)[C@H]3C(=O)OC[C@H]23)OCO4)cc(OC)c1O`, in the assay with L1210 [3], the Activity is recorded as 77%. Also, the IC50 in the assay on L1210 [1] is 5200 nM. Further, the percent linear DNA in [2] was 0%.
Consider `COc1cc([C@@H]2c3cc4c(cc3[C@@H](OC(=O)NCCCN(C)C)C3COC(=O)[C@@H]32)OCO4)cc(OC)c1O` (stereo not given in full), for which the Activity in the assay on L1210 [4] was 72%. The molecule also displayed a concentration for half-maximal inhibition (IC50) in the assay with L1210 [1] of 340 nM. Also, in [2], the percent linear DNA worked out at 58%.
For `COc1cc([C@@H]2c3cc4c(cc3[C@@H](OC(=O)NCCCN)[C@H]3C(=O)OC[C@H]23)OCO4)cc(OC)c1O`, the midpoint of inhibition in the assay on L1210 [1], the IC50, lay at 4300 nM. Further, the percent linear DNA in assay [2] worked out at 0%.
As to `COc1cc([C@@H]2c3cc4c(cc3[C@@H](OC(=O)NCCCN(C)C)[C@H]3C(=O)OC[C@H]23)OCO4)cc(OC)c1O`, the half-maximal inhibitory concentration (IC50) in the assay on L1210 [1] came out at 1400 nM. The same molecule registered a percent linear DNA in assay [2] of 0%. Moreover, the Activity with L1210 [5] turned out to be 65%.
Turning to `COc1cc([C@@H]2c3cc4c(cc3[C@@H](O[C@@H]3O[C@@H]5CO[C@@H](C)O[C@H]5[C@H](O)[C@H]3O)[C@H]3COC(=O)[C@H]23)OCO4)cc(OC)c1O` [ETOPOSIDE], the values for the maximum tolerated dose (MTD) in the assay with P388 and in the assay on A549 were 100 mg/kg and 70 mg/kg, respectively. For the same molecule, in the assay on L1210 [6], the Activity is reported as 76%. For the same molecule, the percent linear DNA in assay [2] worked out at 50%. Moreover, the figures for the T/C in the assay filed under Mus musculus [7] and in the assay listed under Mus musculus [8] were 233% and 131%, respectively.
With `COc1cc([C@@H]2c3cc4c(cc3[C@@H](OC(=O)N(C)CCCN(C)C)[C@H]3C(=O)OC[C@H]23)OCO4)cc(OC)c1O`, the 50% inhibitory concentration (IC50) in the assay with L1210 [1] was found to be 21000 nM. The same molecule gave a percent linear DNA in [2] of 0%.
Take `COc1cc([C@@H]2c3cc4c(cc3[C@@H](CCN(C)CCN(C)C)C3COC(=O)[C@@H]32)OCO4)cc(OC)c1O` (stereo not given in full): in the assay with L1210 [1], the 50% inhibitory concentration (IC50) was 600 nM. Moreover, the Activity in the assay on L1210 [6] turned out to be 75%. Besides, the percent linear DNA in assay [2] is 57%.
With `COc1cc([C@@H]2c3cc4c(cc3[C@@H](OC(=O)NCCN(C)C)C3COC(=O)[C@@H]32)OCO4)cc(OC)c1O` (stereo not given in full), the MTD in the assay with P388 and in the assay with A549 was 6.25 mg/kg throughout. The same molecule returned an IC50 in the assay with L1210 [1] of 38 nM. In addition, in assay [2], the percent linear DNA stood at 56%. The T/C is 192% in the assay filed under Mus musculus [7] and 151% in the assay listed under Mus musculus [8]. In the assay with L1210 [9], the Activity stood at 67%.
As to `COc1cc([C@@H]2c3cc4c(cc3[C@@H](OC(=O)N(C)CCCN)C3COC(=O)[C@@H]32)OCO4)cc(OC)c1O` (stereo not given in full), the IC50 in the assay with L1210 [1] amounted to 240 nM. Besides, the percent linear DNA in [2] came to 8%.
For `COc1cc([C@@H]2c3cc4c(cc3[C@@H](OC(=O)NCCN(C)C)[C@H]3C(=O)OC[C@H]23)OCO4)cc(OC)c1O`, the MTD with P388 worked out at 12.5 mg/kg; with A549 it was 6.25 mg/kg. In addition, the Activity with L1210 [4] was determined as 83%. The molecule also returned an IC50 in the assay with L1210 [1] of 88 nM. For the same molecule, the percent linear DNA in [2] amounted to 64%. Moreover, the T/C in the assay filed under Mus musculus [7] was determined as 214%; in the assay listed under Mus musculus [8], 152%.
Molecule `COc1cc([C@@H]2c3cc4c(cc3[C@@H](OC(=O)NCCCN)C3COC(=O)[C@@H]32)OCO4)cc(OC)c1O` (stereo not given in full) returned an IC50 in the assay on L1210 [1] of 1300 nM. In [2], this molecule showed a percent linear DNA of 38%.
Consider `COc1cc([C@@H]2c3cc4c(cc3[C@@H](OC(=O)N(C)CCN(C)C)C3COC(=O)[C@@H]32)OCO4)cc(OC)c1O` (stereo not given in full), for which the MTD worked out at 50 mg/kg in the assay on P388 and 25 mg/kg with A549. For the same molecule, in the assay with L1210 [1], the IC50 turned out to be 1700 nM. The Activity with L1210 [6] came to 77%. In assay [2], the percent linear DNA came to 27%. For the same molecule, the T/C is listed as 182% in the assay listed under Mus musculus [7] and 102% in the assay listed under Mus musculus [8].

Values taken from ChEMBL document CHEMBL1141184, “Synthesis and biological study of a new series of 4'-demethylepipodophyllotoxin derivatives” (J Med Chem, 2005).
